Measurements: ChEMBL document CHEMBL5724801, “EUbOPEN Chemogenomics Library - Multiplex” (2024)
Where “and” joins values, the source holds several entries; their conditions need not be identical. Equal entries are not always repeated.

System: U2OS
Assay: Multiplex assay against U2OS
Assay type: toxicity, cell-based
Settings: human
How it was run: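 Per cents of healthy-nucleus cells form the tubulin, mitochondrial-mass and membrane-permeability phenotype values. Live cells were stained at seeding with Hoechst33342, BioTracker Green Microtubule Cytoskeleton Dye, MitoTracker Red and Annexin V Alexa Fluor 680. After compound addition they were imaged on a CQ1 microscope at 37°C and 5% CO2, and CellPathfinder machine-learning gating split them into Hoechst high-intensity objects or normal cells, normal cells into healthy, pyknosed or fragmented nuclei, and pyknosed cells into mitotic or apoptotic.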

[1] = 12 h, 1 µM, compound concentration 1 uM
[2] = 12 h, 10 µM, compound concentration 10 uM
[3] = 24 h, 1 µM, compound concentration 1 uM
[4] = 24 h, 10 µM, compound concentration 10 uM
[5] = 48 h, 1 µM, compound concentration 1 uM
[6] = 48 h, 10 µM, compound concentration 10 uM

Cc1c(Cc2ccc3ccccc3n2)c2cc(F)ccc2n1CC(=O)O [TIMAPIPRANT]
Population Apoptotic (%) [1]: 84% and 83% | Population Fragmented Nuclei (%) [1]: 21% and 22% | Population Healthy Nuclei (%) [1]: 69% and 70% | Population Hoechst High Intensity Objects (%) [1]: 2% and 1% | Population Membrane Permeable-Phenotype (%) [1]: 3% and 4% | Population Mitochondria Different-Phenotype (%) [1]: 1% and 4% | Population Mitotic Cells (%) [1]: 16% | Population Normal (%) [1]: 97% and 98% | Population Pyknosed Nuclei (%) [1]: 8% and 6% | Population Tubulin-Different-Phenotype (%) [1]: 1% and 3% | Population Apoptotic (%) [2]: 75% and 68% | Population Fragmented Nuclei (%) [2]: 30% and 12% | Population Healthy Nuclei (%) [2]: 62% and 75% | Population Hoechst High Intensity Objects (%) [2]: 2% and 0% | Population Membrane Permeable-Phenotype (%) [2]: 4% and 6% | Population Mitochondria Different-Phenotype (%) [2]: 1% and 3% | Population Mitotic Cells (%) [2]: 25% and 31% | Population Normal (%) [2]: 97% and 99% | Population Pyknosed Nuclei (%) [2]: 6% and 12% | Population Tubulin-Different-Phenotype (%) [2]: 2% and 3% | Total Cell Count [2]: 244 and 132 | Population Apoptotic (%) [3]: 96% and 100% | Population Fragmented Nuclei (%) [3]: 18% and 19% | Population Healthy Nuclei (%) [3]: 73% | Population Hoechst High Intensity Objects (%) [3]: 1% | Population Membrane Permeable-Phenotype (%) [3]: 6% and 7% | Population Mitochondria Different-Phenotype (%) [3]: 3% and 2% | Population Mitotic Cells (%) [3]: 3% and 0% | Population Normal (%) [3]: 98% | Population Pyknosed Nuclei (%) [3]: 7% | Population Tubulin-Different-Phenotype (%) [3]: 4% and 3% | Population Apoptotic (%) [4]: 94% and 72% | Population Fragmented Nuclei (%) [4]: 26% and 18% | Population Healthy Nuclei (%) [4]: 66% and 74% | Population Hoechst High Intensity Objects (%) [4]: 1% and 0% | Population Membrane Permeable-Phenotype (%) [4]: 6% and 8% | Population Mitochondria Different-Phenotype (%) [4]: 2% | Population Normal (%) [4]: 98% and 100% | Population Pyknosed Nuclei (%) [4]: 6% and 7% | Population Tubulin-Different-Phenotype (%) [4]: 3% | Total Cell Count [4]: 278 and 152 | Population Apoptotic (%) [5]: 88% and 90% | Population Fragmented Nuclei (%) [5]: 16% and 22% | Population Healthy Nuclei (%) [5]: 77% and 71% | Population Hoechst High Intensity Objects (%) [5]: 1% and 2% | Population Membrane Permeable-Phenotype (%) [5]: 4% and 12% | Population Mitochondria Different-Phenotype (%) [5]: 3% and 5% | Population Mitotic Cells (%) [5]: 11% and 10% | Population Normal (%) [5]: 98% and 97% | Population Pyknosed Nuclei (%) [5]: 6% | Population Tubulin-Different-Phenotype (%) [5]: 3% and 6% | Population Apoptotic (%) [6]: 100% and 92% | Population Fragmented Nuclei (%) [6]: 19% and 13% | Population Healthy Nuclei (%) [6]: 74% and 80% | Population Hoechst High Intensity Objects (%) [6]: 0% and 2% | Population Membrane Permeable-Phenotype (%) [6]: 3% and 5% | Population Mitochondria Different-Phenotype (%) [6]: 1% and 3% | Population Mitotic Cells (%) [6]: 0% and 7% | Population Normal (%) [6]: 99% and 97% | Population Pyknosed Nuclei (%) [6]: 6% | Population Tubulin-Different-Phenotype (%) [6]: 1% and 3% | Total Cell Count [6]: 392 and 204

Cc1cccc(F)c1C(=O)Nc1cnc(-c2cc3c(cc2Cl)OC(F)(F)O3)cn1 [ZEGOCRACTIN]
Population Apoptotic (%) [1]: 54.76% and 21.05% | Population Fragmented Nuclei (%) [1]: 1.87% and 5.79% | Population Healthy Nuclei (%) [1]: 86.93% and 78.51% | Population Hoechst High Intensity Objects (%) [1]: 0% | Population Membrane Permeable-Phenotype (%) [1]: 0.61% and 6.32% | Population Mitochondria Different-Phenotype (%) [1]: 0% and 12.63% | Population Mitotic Cells (%) [1]: 45.24% and 78.95% | Population Normal (%) [1]: 100% | Population Pyknosed Nuclei (%) [1]: 11.2% and 15.7% | Population Tubulin-Different-Phenotype (%) [1]: 0.61% and 0% | Population Apoptotic (%) [2]: 37.66% and 30.95% | Population Fragmented Nuclei (%) [2]: 0.97% and 1.07% | Population Healthy Nuclei (%) [2]: 80.39% and 76.47% | Population Hoechst High Intensity Objects (%) [2]: 0.24% and 0% | Population Membrane Permeable-Phenotype (%) [2]: 0.6% and 8.39% | Population Mitotic Cells (%) [2]: 62.34% and 69.05% | Population Normal (%) [2]: 99.76% and 100% | Population Pyknosed Nuclei (%) [2]: 18.64% and 22.46% | Population Tubulin-Different-Phenotype (%) [2]: 3.01% and 4.9% | Total Cell Count [2]: 414 and 187 | Population Apoptotic (%) [3]: 49.12% and 21.74% | Population Fragmented Nuclei (%) [3]: 2.5% and 3.68% | Population Healthy Nuclei (%) [3]: 86.54% and 82.21% | Population Hoechst High Intensity Objects (%) [3]: 0% | Population Membrane Permeable-Phenotype (%) [3]: 0.22% and 5.22% | Population Mitochondria Different-Phenotype (%) [3]: 0.22% and 7.46% | Population Mitotic Cells (%) [3]: 50.88% and 78.26% | Population Normal (%) [3]: 100% | Population Pyknosed Nuclei (%) [3]: 10.96% and 14.11% | Population Tubulin-Different-Phenotype (%) [3]: 0.89% and 0.75% | Population Apoptotic (%) [4]: 37.72% and 34.92% | Population Fragmented Nuclei (%) [4]: 3.21% and 2.36% | Population Healthy Nuclei (%) [4]: 75.24% and 67.92% | Population Hoechst High Intensity Objects (%) [4]: 0% | Population Membrane Permeable-Phenotype (%) [4]: 2.76% and 6.94% | Population Mitotic Cells (%) [4]: 62.28% and 65.08% | Population Normal (%) [4]: 100% | Population Pyknosed Nuclei (%) [4]: 21.55% and 29.72% | Population Tubulin-Different-Phenotype (%) [4]: 2.76% and 2.78% | Total Cell Count [4]: 529 and 212 | Population Apoptotic (%) [5]: 35.96% and 56% | Population Fragmented Nuclei (%) [5]: 3.36% and 3.03% | Population Healthy Nuclei (%) [5]: 87.83% and 87.5% | Population Hoechst High Intensity Objects (%) [5]: 0% | Population Membrane Permeable-Phenotype (%) [5]: 1.69% and 2.6% | Population Mitochondria Different-Phenotype (%) [5]: 0.34% and 5.63% | Population Mitotic Cells (%) [5]: 64.04% and 44% | Population Normal (%) [5]: 100% | Population Pyknosed Nuclei (%) [5]: 8.8% and 9.47% | Population Tubulin-Different-Phenotype (%) [5]: 1.58% and 0.43% | Population Apoptotic (%) [6]: 51.14% and 60.82% | Population Fragmented Nuclei (%) [6]: 5.7% and 6.6% | Population Healthy Nuclei (%) [6]: 63.11% and 59.72% | Population Hoechst High Intensity Objects (%) [6]: 0.14% and 0% | Population Membrane Permeable-Phenotype (%) [6]: 2.48% and 8.72% | Population Mitotic Cells (%) [6]: 48.86% and 39.18% | Population Normal (%) [6]: 99.86% and 100% | Population Pyknosed Nuclei (%) [6]: 31.2% and 33.68% | Population Tubulin-Different-Phenotype (%) [6]: 4.97% and 4.65% | Total Cell Count [6]: 703 and 288
